An excerpt weighted towards active compounds, which were near 3.5% of everything screened.
RGS4 pot: RGS4 potentiators or activators, primary screen, cell-based, HEK293 M3R inducible RGS4, calcium flux. carbachol calcium flux Fluo4; hits give low values. 310,000 compounds, 0.92% hits. B-score at 10 µM;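 active means B-score of the integrated calcium signal more than 4 SD below the library mean, with starting fluorescence not abnormally high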;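 further: negative B-score means reduced calcium response which marks RGS4 activation or potentiation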
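System: HEK293 FlpIn-TREx cells, stable M3R, doxycycline-inducible RGS4. Timing: overnight RGS4 induction, 30 min dye load 37 °C, 20 min compound RT. Also added: carbachol, ECmax concentration. Measured by: Fluo4 fluorescence kinetic imaging of calcium. Evaluation: integrated calcium ratio converted to B score.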
RGS4 block: RGS4 inhibitors, primary screen, cell-based, HEK293 M3R inducible RGS4, calcium flux | Regulator of G-protein signaling 4 (Homo sapiens), P49798 | Fluo-4 calcium flux; hits give high values; triggered by carbachol at its EC20 | B-score at 10 µM | 310,000 compounds, 0.45% hits;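 active means B-score, a plate-corrected calcium signal, over three deviations above library mean, with baseline fluorescence within five deviations of library mean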;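 further: RGS4 expression induced by doxycycline in cells with stable M3 receptor; B-score is computed from the integrated fluorescence ratio over baseline after carbachol; higher B-score means a larger calcium signal and so more RGS4 inhibition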
Target sequence (P49798 whole entry, looked up): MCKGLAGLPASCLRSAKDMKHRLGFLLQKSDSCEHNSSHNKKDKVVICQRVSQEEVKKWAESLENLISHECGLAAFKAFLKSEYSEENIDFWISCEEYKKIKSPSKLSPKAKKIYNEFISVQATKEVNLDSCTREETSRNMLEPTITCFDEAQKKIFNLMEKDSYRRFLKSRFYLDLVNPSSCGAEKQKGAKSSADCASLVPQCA
MrgX1 PAM: positive allosteric modulators of MrgX1, primary screen, HEK293 cells, Fluo-4 calcium flux. B-score at 10 µM. Mas-related G-protein coupled receptor member X1 (Homo sapiens), Q96LB2. FDSS; hits give high values. 310,000 compounds, 0.63% hits;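 active means plate-corrected calcium response at least 3 library SD above typical, normal starting fluorescence, not activating the receptor alone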;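 further: compound read alongside a low EC10 to EC30 dose of BAM8-22 agonist; peak minus trough fluorescence over baseline measured at the second addition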
Target sequence (Q96LB2 whole entry, looked up): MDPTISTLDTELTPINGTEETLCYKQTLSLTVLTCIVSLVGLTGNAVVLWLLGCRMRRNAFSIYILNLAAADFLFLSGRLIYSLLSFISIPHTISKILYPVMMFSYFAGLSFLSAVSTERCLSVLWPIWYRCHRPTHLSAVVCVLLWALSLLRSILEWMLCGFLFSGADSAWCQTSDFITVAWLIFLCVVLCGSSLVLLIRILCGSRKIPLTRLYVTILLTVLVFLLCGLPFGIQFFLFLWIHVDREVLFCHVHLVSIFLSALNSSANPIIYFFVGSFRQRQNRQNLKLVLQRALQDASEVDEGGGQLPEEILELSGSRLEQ
MrgX1 antagonist: antagonists of human MrgX1 receptor, primary screen, HEK293 cells, Fluo-4 calcium flux | BAM8-22 antagonism; hits give low values | B-score at 10 µM | 310,000 compounds, 1.3% hits;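 active means calcium-response B-score plate-corrected more than 3 library SD below zero, starting fluorescence within 5 deviations, no agonist response on first addition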;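 further: peak minus trough fluorescence over baseline after final BAM8-22 challenge near maximal dose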
MrgX1 ag: agonists of human MrgX1 receptor, primary screen, HEK293 cells, Fluo-4 calcium flux; Mas-related G-protein coupled receptor member X1 (Homo sapiens), Q96LB2; Fluo-4 calcium fluorescence, agonist mode; hits give high values; B-score at 10 µM; 310,000 compounds, 0.44% hits; AID 588627, 2011;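 active means calcium response B-score plate-corrected fluorescence ratio at least 3 library SD, with starting fluorescence B-score inside 5 SD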
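Material: MrgX1-expressing HEK293 cells; input: 15,000 cells per well; doses: test compound given as first of three sequential additions; schedule: overnight plating before 1 h dye loading; technique: Fluo-4 NW calcium-flux fluorescence, kinetic read; evaluation: baseline-normalised fluorescence change ratio, B-scored; control set: plate-wise positive and negative controls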
MrgX1 antag conf: MrgX1 receptor antagonists, duplicate retest, confirmation, HEK293 cells, Fluo-4 calcium flux; AID 602420, 2012; BAM8-22 calcium flux; hits give low values; 2,300 compounds, 19% hits; shares compounds with MrgX1 antagonist; remaining BAM8-22 calcium response % of control (hits give low values), % at 10 µM;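 active means remaining agonist calcium response no higher than 100% minus 3 SD of agonist-only control wells, with starting fluorescence near control levels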;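 further: agonist BAM8-22 given at a near maximal EC90 to ECmax level; peak minus minimum fluorescence divided by baseline after agonist addition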
HEK293 Ca flux: nonspecific calcium signal in parental HEK293, confirmation, counter-screen for MrgX1 antagonist project, parental HEK293 cells, Fluo-4 calcium flux | shares compounds with MrgX1 antagonist | Fluo-4 calcium fluorescence, FDSS | fluorescence ratio F(max-min)/F0 at 10 µM | 4,000 compounds, 2% hits;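 active means duplicate-averaged calcium fluorescence ratio at least three times the standard deviation of buffer wells, a nonspecific response in parental cells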
HEK293 Ca counter: calcium response in parental HEK293 cells, primary screen, counter-screen for MrgX1 allosteric activator project, cell-based, Fluo-4 calcium flux, duplicate; shares compounds with MrgX1 antagonist; Fluo-4 fluorescence ratio; hits give high values; fluorescence ratio F(max-min)/F0 at 10 µM; 4,000 compounds, 0.4% hits; AID 624114, 2012;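 active means calcium fluorescence ratio, averaged over duplicates, at least 3 SD of the buffer-well ratio, meaning a nonspecific response in receptor-free cells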;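 further: untransfected parental HEK293 lacking MrgX1 used as counterscreen for MrgX1 allosteric activators; fluorescence change taken during the second addition on a kinetic imager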
HEK293 Ca cntr2: calcium response in parental HEK293 cells, primary screen, counter-screen for MrgX1 agonist project, cell-based, Fluo-4 calcium flux, duplicate, agonist mode | shares compounds with MrgX1 antagonist | Fluo-4 calcium fluorescence (FDSS); hits give high values | fluorescence ratio F(max-min)/F0 at 10 µM | 4,000 compounds, 8.7% hits | AID 624115, 2012;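 active means calcium fluorescence ratio at least three times the spread of buffer wells, meaning a non-specific response in parental cells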
Numbers stand for hits; - = inactive; . = no result shown.

SMILES | RGS4 pot | RGS4 block | MrgX1 PAM | MrgX1 antagonist | MrgX1 ag | MrgX1 antag conf | HEK293 Ca flux | HEK293 Ca counter | HEK293 Ca cntr2
CCc1ccc2nc(N3C(=O)C(O)=C(C(=O)c4ccco4)C3c3cccs3)sc2c1 (stereo not drawn) | - | - | - | - | - | . | . | . | .
Cc1ccc2[nH]c(-c3cccc(F)c3)cc(=O)c2c1 | - | - | - | -4.6 | - | - | - | - | -
CCc1noc(C)c1C(=O)Nc1cc(S(=O)(=O)N2CCOCC2)ccc1N1CCN(CC)CC1 | - | - | - | - | - | . | . | . | .
Cc1cccc(C(=O)NCc2nnc(SCc3ccc(F)cc3)n2C)c1 | - | - | - | -4.84 | - | - | - | - | -
O=C(CNC(=O)c1ccccc1F)OCc1csc(-c2ccccc2)n1 | - | - | - | -5 | - | - | - | - | -
Cc1cccc(C)c1NC(=O)CNC(=O)C12CC3CC(CC(O)(C3)C1)C2 | - | - | - | -4.89 | - | - | - | - | -
O=C(NNC(=O)c1ccncc1)NC1CCCCC1 | - | - | - | - | - | . | . | . | .
COc1cccc(NC(=O)CN(C)C(=O)CN2C(=O)c3ccc([N+](=O)[O-])cc3C2=O)c1 | - | - | - | - | - | . | . | . | .
Cn1c(CCNC(=O)c2ccco2)nc2cc(NC(=O)C3CCCCC3)ccc21 | - | - | - | - | - | . | . | . | .
CCOC(=O)C(NC(=O)c1ccccc1)=C(C)C | - | - | - | -8.9 | - | - | - | - | -
CCC(=O)Nc1c(C(=O)N2CCN(c3ccccn3)CC2)cnn1-c1ccc(C)cc1 | - | - | - | -7.5 | - | - | - | - | -
Cn1nc(C(=O)NCc2ccccc2)c2ccccc2c1=O | - | - | - | - | - | . | . | . | .
CCOC(=O)C(C)Oc1cccc2c(=O)n(CC(=O)NCc3ccc(F)cc3)ccc12 (stereo not drawn) | - | - | - | - | - | . | . | . | .
O=C(c1ccc(-n2cccn2)cc1)N1CCN(c2ncccc2C(F)(F)F)CC1 | - | - | - | - | - | . | . | . | .
CC(C)CCN1C(=O)c2ccc(C(=O)N3CCCCC3)cc2C1=O | - | - | - | - | - | . | . | . | .
Cc1cc(C)n(-c2ccc(C(=O)O)cc2)n1 | - | - | - | - | - | . | . | . | .
COc1cc(NC(=O)CCN2CCN(c3ccccc3F)CC2)cc(OC)c1 | - | - | - | -4.8 | - | - | - | - | -
CCOCCCNC(=S)N1CCN(c2nc(-c3ccc(F)cc3)cs2)CC1 | - | - | - | -6.4 | - | 71% | - | - | -
CCOC(=O)c1ccc(NC(=O)CN(c2ccc(C)cc2)S(=O)(=O)c2c(C)n[nH]c2C)cc1 | - | - | - | -6.2 | - | - | - | - | 52
Cn1c(C(=O)N2CCC(C(N)=O)CC2)cc2cc(Cl)ccc21 | - | - | - | -6.1 | - | - | - | - | -
CC1CN(C(=O)CS(=O)(=O)Cc2ccc(Cl)cc2)CC(C)O1 (stereo not drawn) | - | - | - | -4.8 | - | - | - | - | -
O=C(NCc1ccncc1)c1ccc(Br)cc1 | - | - | - | - | - | . | . | . | .
OCCC#Cc1c(-c2ccsc2)sc2ccccc12 | - | - | - | - | - | . | . | . | .
Cc1cc(C)cc(N(CC(=O)N2CCc3ccccc32)S(=O)(=O)c2c(C)noc2C)c1 | - | - | - | -7.3 | - | - | - | - | -
O=C(NCCc1ccco1)C(=O)NCC1CCCN1S(=O)(=O)c1ccccc1 (stereo not drawn) | -7.3 | - | - | -5.1 | - | - | - | - | -
SMILES | RGS4 pot | RGS4 block | MrgX1 PAM | MrgX1 antagonist | MrgX1 ag | MrgX1 antag conf | HEK293 Ca flux | HEK293 Ca counter | HEK293 Ca cntr2
CN1CCC(NCCC(c2ccc(F)cc2)c2ccc(Cl)cc2)CC1 (stereo not drawn) | - | - | - | -4.6 | - | - | - | - | -
Cc1ccc(S(=O)(=O)N(C)C)cc1NC(=S)NC(=O)C12CC3CC(CC(C3)C1)C2 | - | - | - | -6.59 | - | - | - | - | -
Cn1ccc(C(=O)N/N=C/c2ccncc2)n1 | - | - | . | . | . | . | . | . | .
Cc1ccc(C)c(N2CCN(CCN3CCCCC3)CC2)c1 | - | - | - | - | - | . | . | . | .
COc1ccc2[nH]c3c(c2c1)CCN1C(=O)N([C@@H](C)C(=O)NCc2ccccc2)C(=O)[C@]31C | - | - | - | -8.6 | - | - | - | - | -
COc1ccc(-c2c(C#N)c(N)nc3c2c(=O)n(C)c(=O)n3C)cc1Cl | - | - | - | -8.26 | - | - | - | - | -
Cc1ccc(-n2ncc3c(N4CCC(C(N)=O)CC4)ncnc32)c(C)c1 | - | - | - | -10.3 | - | - | - | - | -
CCn1nnc2cc(C(=O)Nc3cc(OC)cc(OC)c3)ccc21 | - | - | - | -8.7 | - | - | - | - | -
COc1ccc(NC(=O)c2nnn(Cc3ccc(SC)cc3)c2N)c(OC)c1 | - | - | - | -4.7 | - | - | - | - | -
Cc1cc(NS(=O)(=O)c2ccc(Nc3nc(-c4sc(N)nc4C)cs3)cc2)no1 | - | - | - | - | - | . | . | . | .
CCC(=O)Nc1cc(C(=O)OCc2ccc(C(=O)Oc3ccccc3)cc2)ccc1C | - | - | - | - | - | . | . | . | .
COc1ccc(C(=O)N(c2ccc(OC)cc2)S(=O)(=O)c2cccs2)cc1 | - | - | - | -4.93 | - | - | - | - | -
Cc1cccc(C(=O)Nc2ccc(S(=O)(=O)N3CCOCC3)cc2C)c1 | - | - | - | - | - | . | . | . | .
CC(C)c1nc2oc3c(N(C)CCO)ncnc3c2c2c1CCC2 | - | - | - | - | - | . | . | . | .
O=C(NCN1C(=O)C2C3C=CC(C3)C2C1=O)Nc1nncs1 (stereo not drawn) | - | - | - | -4.63 | - | 84.8% | - | - | -
COc1ccc(-n2cc([N+](=O)[O-])c(=O)c3ccc(Cl)cc32)cc1 | - | - | - | - | - | . | . | . | .
